# Test results: ChEMBL document CHEMBL1154855 (Eur J Med Chem, 2010)
# Legend:
# [1] = system: MDCK; test: Cytotoxicity against Influenza A virus subtype H3N2 infected MDCK cells by trypan blue exclusion method; type: cell-based, Canis lupus familiaris; conditions: dog
# [2] = system: Vero; test: (§1) Cytotoxicity against Reovirus 1 infected african green monkey Vero cells by trypan blue exclusion method; type: cell-based; conditions: chlorocebus sabaeus, vero
# In short: (§2)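 Uninfected confluent cultures were run in parallel with the infected cultures. Medium was replaced by 1 ml maintenance medium with serial compound concentrations; cell controls received no compound. Cultures were incubated at 37 °C. After 2 and 7 days, compound was withdrawn and viability was determined by trypan blue exclusion.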
# [3] = system: Streptococcus viridans; test: Antibacterial activity against Streptococcus viridans after 24 hrs by broth microdilution method; type: functional
# In short: (§3)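 Clinical isolates. Each dilution received 100 μl of 0.5 McFarland fresh culture. Solvent (DMSO), growth and standard controls were included. Tubes were incubated at 37 °C for 24 h. MIC is the highest dilution showing no turbidity. Tests were run in triplicate, with at least two repetitions.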
# [4] = system: Influenza A virus; test: Antiviral activity against Influenza A virus H1N1 infected in MDCK cells assessed as protection from virus-induced cytopathogenicity after 6 to 7 days by MTT assay; type: functional, organism-based
# [5] = system: Coxsackievirus B4; test: Antiviral activity against Human coxsackievirus B4 infected in african green monkey Vero cells assessed as protection from virus-induced cytopathogenicity after 2 days by MTT assay; type: functional, organism-based; conditions: Enterovirus B, 48 h
# [6] = system: HEL; test: (§4) Cytotoxicity against VSV infected HEL cells by trypan blue exclusion method; type: cell-based; conditions: human, hel; in short: as §2
# [7] = system: Escherichia coli; test: Antibacterial activity against Escherichia coli after 24 hrs by broth microdilution method; type: functional; in short: as §3
# [8] = Cytotoxicity against Feline coronavirus infected cat CRFK cells by trypan blue exclusion method; type: cell-based, Felis catus; conditions: crfk; in short: as §2
# [9] = system: Vero; test: (§5) Cytotoxicity against PIV 3 infected african green monkey Vero cells by trypan blue exclusion method; type: cell-based; conditions: chlorocebus sabaeus, vero; in short: as §2
# [10] = system: Vero; test: (§6) Cytotoxicity against Human coxsackievirus B4 infected african green monkey Vero cells by trypan blue exclusion method; type: cell-based; conditions: chlorocebus sabaeus, vero; in short: as §2
# [11] = system: Vero; test: (§7) Cytotoxicity against Punta Toro virus infected african green monkey Vero cells by trypan blue exclusion method; type: cell-based; conditions: chlorocebus sabaeus, vero; in short: as §2
# [12] = system: Mammalian orthoreovirus 1; test: Antiviral activity against Reovirus 1 infected in african green monkey Vero cells assessed as protection from virus-induced cytopathogenicity after 6 to 7 days by MTT assay; type: functional, organism-based; conditions: Mammalian orthoreovirus 1, Vero
# [13] = system: Human alphaherpesvirus 1; test: Antiviral activity against acyclovir-sensitive Herpes simplex virus 1 KOS infected in HEL cells assessed as protection from virus-induced cytopathogenicity after 2 to 3 days by MTT assay; type: functional, organism-based; conditions: Human alphaherpesvirus 1, KOS
# [14] = system: Influenza B virus; test: Antiviral activity against Influenza B virus infected in MDCK cells assessed as protection from virus-induced cytopathogenicity after 6 to 7 days by MTT assay; type: functional, organism-based
# [15] = system: Vero; test: (§8) Cytotoxicity against Sindbis virus infected african green monkey Vero cells by trypan blue exclusion method; type: cell-based; conditions: chlorocebus sabaeus, vero; in short: as §2
# [16] = system: HeLa; test: (§9) Cytotoxicity against Respiratory syncytial virus infected human HeLa cells by trypan blue exclusion method; type: cell-based; conditions: hela; in short: as §2
# [17] = system: HEL; test: (§10) Cytotoxicity against Vaccinia virus infected HEL cells by trypan blue exclusion method; type: cell-based; conditions: human, hel; in short: as §2
# [18] = system: Feline coronavirus; test: Antiviral activity against Feline coronavirus infected in cat CRFK cells assessed as protection from virus-induced cytopathogenicity by MTT assay; type: functional, organism-based; conditions: Alphacoronavirus 1, CRFK
# [19] = Cytotoxicity against HIV2 ROD infected human MT4 cells by MTT assay; type: cell-based; conditions: MT4 cells infected with HIV-2 ROD
# In short: (§11)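 MT-4 cells (3 × 10^4 per well) were cultured in microdilution trays with various concentrations of compound, then incubated 5 days at 37 °C, and viable cell number was read by MTT.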
# [20] = in vitro; conditions: human, HeLa cells
# [21] = system: Human immunodeficiency virus 2; test: Antiviral activity against HIV2 ROD infected in human MT4 cells assessed as protection from virus-induced cytopathogenicity after 5 days by MTT assay; type: functional, organism-based; conditions: Human immunodeficiency virus 2, ISOLATE ROD, MT4, 120 h
# In short: (§12)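 MT-4 cells at 3 × 10^4 per well were infected with HIV (IIIB or ROD) at 50% cell culture infective doses. Graded compound concentrations were added immediately after infection. Plates were incubated for 5 days at 37 °C and viable cells were counted by MTT.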
# [22] = system: Coxsackievirus B4; test: Antiviral activity against Human coxsackievirus B4 infected in human HeLa cells assessed as protection from virus-induced cytopathogenicity after 2 days by MTT assay; type: functional, organism-based; conditions: Enterovirus B, 48 h
# [23] = system: Influenza A virus; test: Antiviral activity against Influenza A virus H3N2 infected in MDCK cells assessed as protection from virus-induced cytopathogenicity after 6 to 7 days by MTT assay; type: functional, organism-based
# [24] = system: Felid alphaherpesvirus 1; test: Antiviral activity against Feline herpesvirus infected in cat CRFK cells assessed as protection from virus-induced cytopathogenicity by MTT assay; type: functional, organism-based; conditions: Felid alphaherpesvirus 1, CRFK
# [25] = system: Human respirovirus 3; test: Antiviral activity against PIV 3 infected in african green monkey Vero cells assessed as protection from virus-induced cytopathogenicity after 6 to 7 days by MTT assay; type: functional, organism-based; conditions: Human respirovirus 3, Vero
# [26] = system: HEL; test: (§13) Cytotoxicity against Herpes simplex virus 2 G infected HEL cells by trypan blue exclusion method; type: cell-based; conditions: human, hel; in short: as §2
# [27] = system: MDCK; test: Cytotoxicity against Influenza B virus infected MDCK cells by trypan blue exclusion method; type: cell-based, Canis lupus familiaris; conditions: dog
# [28] = system: Respiratory syncytial virus; test: Antiviral activity against Respiratory syncytial virus infected in human HeLa cells assessed as protection from virus-induced cytopathogenicity after 4 days by MTT assay; type: functional, organism-based; conditions: 96 h
# [29] = system: Vesicular stomatitis virus; test: Antiviral activity against VSV infected in human HeLa cells assessed as protection from virus-induced cytopathogenicity after 1 to 2 days by MTT assay; type: functional, organism-based
# [30] = system: Sindbis virus; test: Antiviral activity against Sindbis virus infected in african green monkey Vero cells assessed as protection from virus-induced cytopathogenicity after 2 to 3 days by MTT assay; type: functional, organism-based
# [31] = system: Klebsiella pneumoniae; test: Antibacterial activity against Klebsiella pneumoniae after 24 hrs by broth microdilution method; type: functional; in short: as §3
# [32] = system: Human immunodeficiency virus 1; test: Antiviral activity against HIV1 3B-infected in human MT4 cells assessed as protection from virus-induced cytopathogenicity after 5 days by MTT assay; type: functional, organism-based; conditions: Human immunodeficiency virus 1, 3B, MT4, 120 h; in short: as §12
# [33] = system: Human alphaherpesvirus 2; test: Antiviral activity against Herpes simplex virus 2 G infected in HEL cells assessed as protection from virus-induced cytopathogenicity after 2 to 3 days by MTT assay; type: functional, organism-based; conditions: Human alphaherpesvirus 2, strain G
# [34] = system: Human alphaherpesvirus 1; test: Antiviral activity against Herpes simplex virus 1 KOS infected in HEL cells assessed as protection from virus-induced cytopathogenicity after 2 to 3 days by MTT assay; type: functional, organism-based; conditions: Human alphaherpesvirus 1, KOS
# [35] = system: Punta Toro virus; test: Antiviral activity against Punta Toro virus infected in african green monkey Vero cells assessed as protection from virus-induced cytopathogenicity by MTT assay; type: functional, organism-based
# [36] = system: HEL; test: (§14) Cytotoxicity against Herpes simplex virus 1 KOS infected HEL cells by trypan blue exclusion method; type: cell-based; conditions: human, hel; in short: as §2
# [37] = Cytotoxicity against Feline herpesvirus infected cat CRFK cells by trypan blue exclusion method; type: cell-based, Felis catus; conditions: crfk; in short: as §2
# [38] = system: Vesicular stomatitis virus; test: Antiviral activity against VSV infected in HEL cells assessed as protection from virus-induced cytopathogenicity after 1 to 2 days by MTT assay; type: functional, organism-based
# [39] = Selectivity index, ratio of CC50 for HIV2 ROD infected human MT4 cells to IC50 for […] ROD; type: functional
# [40] = system: Proteus mirabilis; test: Antibacterial activity against Proteus mirabilis after 24 hrs by broth microdilution method; type: functional; in short: as §3
# [41] = system: HEL; test: Cytotoxicity against acyclovir-sensitive Herpes simplex virus 1 KOS infected HEL cells by trypan blue exclusion method; type: cell-based; conditions: human; in short: as §2
# [42] = Cytotoxicity against HIV1 3B-infected human MT4 cells by MTT assay; type: cell-based; conditions: MT4 cells infected with HIV-1 3B; in short: as §11
# [43] = system: HeLa; test: (§15) Cytotoxicity against Human coxsackievirus B4 infected human HeLa cells by trypan blue exclusion method; type: cell-based; conditions: hela; in short: as §2
# [44] = system: HeLa; test: (§16) Cytotoxicity against VSV infected human HeLa cells by trypan blue exclusion method; type: cell-based; conditions: hela; in short: as §2
# [45] = as §1; type: cell-based; conditions: chlorocebus sabaeus, Vero cells infected with reovirus 1; in short: as §2
# [46] = as §4; type: cell-based; conditions: human, HEL cells infected with VSV; in short: as §2
# [47] = as §5; type: cell-based; conditions: chlorocebus sabaeus, Vero cells infected with PIV 3; in short: as §2
# [48] = as §6; type: cell-based; conditions: chlorocebus sabaeus, Vero cells infected with human coxsackievirus B4; in short: as §2
# [49] = as §7; type: cell-based; conditions: chlorocebus sabaeus, Vero cells infected with Punta Toro virus; in short: as §2
# [50] = as §8; type: cell-based; conditions: chlorocebus sabaeus, Vero cells infected with Sindbis virus; in short: as §2
# [51] = as §9; type: cell-based; conditions: HeLa cells infected with respiratory syncytial virus; in short: as §2
# [52] = as §10; type: cell-based; conditions: human, HEL cells infected with vaccinia virus; in short: as §2
# [53] = as §13; type: cell-based; conditions: human, HEL cells infected with herpes simplex virus 2 G; in short: as §2
# [54] = as §14; type: cell-based; conditions: human, HEL cells infected with herpes simplex virus 1 KOS; in short: as §2
# [55] = as §15; type: cell-based; conditions: HeLa cells infected with human coxsackievirus B4; in short: as §2
# [56] = as §16; type: cell-based; conditions: HeLa cells infected with VSV; in short: as §2
structure (smiles),measurement,setting,value
COc1cc(/C=C/C(=O)CC(=O)/C=C/c2ccc(OC(=O)[C@H](Cc3ccccc3)NC(=O)[C@@H](N)Cc3c[nH]c4ccccc34)c(OC)c2)ccc1OC(=O)[C@H](Cc1ccccc1)NC(=O)[C@@H](N)Cc1c[nH]c2ccccc12,CC50,[1],46 nM
same,CC50,[2],96 nM
same,MIC,[3],0.43 µM
same,EC50,[4],> 0.096 µM
same,EC50,[5],> 0.019 µM
same,CC50,[6],19 nM
same,MIC,[7],0.43 µM
same,CC50,[8],> 96 nM
same,CC50,[9],19 nM
same,CC50,[10],96 nM
same,CC50,[11],96 nM
same,EC50,[12],> 19 nM
same,EC50,[13],> 0.038 µM
same,EC50,[14],> 96 nM
same,CC50,[15],96 nM
same,CC50,[16],96 nM
same,CC50,[17],19 nM
same,EC50,[18],> 96 nM
same,CC50,[19],> 107 nM
same,selectivity ratio,[20],9
same,IC50,[21],107 nM
same,EC50,[22],> 0.019 µM
same,EC50,[23],> 96 nM
same,EC50,[24],> 96 nM
same,EC50,[25],> 0.038 µM
same,CC50,[26],19 nM
same,CC50,[27],46 nM
same,EC50,[28],> 0.019 µM
same,EC50,[29],11 nM
same,EC50,[30],> 0.019 µM
same,MIC,[31],0.43 µM
same,IC50,[32],94 nM
same,EC50,[33],> 0.038 µM
same,EC50,[34],> 0.019 µM
same,EC50,[35],> 19 nM
same,CC50,[36],96 nM
same,CC50,[37],> 96 nM
same,EC50,[38],> 0.038 µM
same,Ratio CC50/IC50,[39],<1
same,MIC,[40],0.43 µM
same,CC50,[41],19 nM
same,CC50,[42],> 94 nM
same,CC50,[43],96 nM
same,CC50,[44],96 nM
NC(=O)c1ncn([C@@H]2O[C@H](CO)[C@@H](O)[C@H]2O)n1 [RIBAVIRIN],CC50,[45],> 250 µM
same,EC50,[4],7 µM
same,EC50,[5],> 250 µM
same,CC50,[46],> 250 µM
same,CC50,[47],> 250 µM
same,CC50,[48],> 250 µM
same,CC50,[49],> 250 µM
same,EC50,[13],125 µM
same,CC50,[50],> 250 µM
same,CC50,[51],> 250 µM
same,CC50,[52],> 250 µM
same,EC50,[22],30 µM
same,EC50,[25],95 µM
same,CC50,[53],> 250 µM
same,EC50,[28],30 µM
same,EC50,[30],111 µM
same,EC50,[33],50 µM
same,EC50,[34],10 µM
same,CC50,[54],> 250 µM
same,EC50,[38],> 250 µM
same,CC50,[55],> 250 µM
same,CC50,[56],> 250 µM
